{"data": "Experimental data of several laboratories", "target": "Casein kinase I isoform alpha (CSNK1A1, Homo sapiens, UniProt P48729)", "note": "Each line is one published result; the experiments were not run side by side."}
{"SMILES": "CC1=C(C#N)C(c2ccc3c(c2)c(NC(=O)c2ccccc2C)nn3C)C(C#N)=C(C)N1", "assay": "cell-free assay, competition with immobilised ligand", "conditions": "1 µM", "remaining binding": "70%"}
{"SMILES": "Cc1cnn2ncc(-c3ccnc(N(C)C)n3)c2c1", "assay": "binding", "conditions": "1 µM", "remaining binding": "43%"}
{"SMILES": "O=C(NCC1CCOCC1)c1n[nH]cc1NC(=O)c1c(F)cccc1F", "assay": "binding, competition with immobilised ligand", "conditions": "1 µM", "remaining binding": "77%"}
{"SMILES": "CCN1CCN(Cc2ccc(C(=O)Nc3ccc(C)c(Oc4ccc5c(c4)CC(=O)N5)c3)cc2C(F)(F)F)CC1", "assay": "binding, competition with immobilised ligand", "conditions": "1 µM", "remaining binding": "100%"}
{"SMILES": "C=CC(=O)N1CCC(C(=O)NCC(=O)N2CCN(c3nc(-c4cnc(N)nc4C(F)F)nc(N4CCOCC4)n3)CC2)CC1", "assay": "binding, competition with immobilised ligand", "conditions": "1 µM", "remaining binding": "89%"}
{"SMILES": "c1cncc(-c2cccc(Nc3nccc(NC4CCCCC4)n3)c2)c1", "assay": "binding, competition with immobilised ligand", "conditions": "10 µM", "remaining binding": "71%"}
{"SMILES": "O=C(NCCCN1CCOCC1)c1ccc(Nc2ncc(Cl)c(-c3ccc(Cl)s3)n2)cc1", "assay": "binding, competition with immobilised ligand", "conditions": "1 µM", "remaining binding": "100%"}
{"SMILES": "Cc1cc(C)c(-n2ccn3nc(-c4cccnc4)cc23)cc1NC(=O)c1cc(C#N)cc(S(F)(F)(F)(F)F)c1", "assay": "cell-free assay, competition with immobilised ligand", "conditions": "0.1 µM", "remaining binding": "67%"}
{"SMILES": "O=C(c1ccc(Nc2ncc(Cl)c(-c3cc4ccccc4s3)n2)cc1)N1CCC(N2CCCC2)CC1", "assay": "binding, competition with immobilised ligand", "conditions": "1 µM", "remaining binding": "67%"}
{"SMILES": "CNC(=O)[C@@H]1CC[C@@H](n2c(-c3ccc4cnccc4c3)nc3ccc(C(=O)NCc4cccc(C(N)=O)c4)cc32)C1", "assay": "binding, competition with immobilised ligand", "conditions": "1 µM", "remaining binding": "99%"}
{"SMILES": "CN(C)c1nccc(-c2cnc3ncccn23)n1", "assay": "binding", "conditions": "1 µM", "remaining binding": "36%"}
{"SMILES": "CS(=O)(=O)NCC[C@H](NC(=O)c1cncc2c1cnn2-c1ccc(F)cc1)c1ccnc(S(C)(=O)=O)c1", "assay": "cell-free assay, competition with immobilised ligand", "conditions": "1 µM", "remaining binding": "100%"}
{"SMILES": "C[C@@H]1CCN(c2nccc(-c3cnn4ncccc34)n2)C1", "assay": "binding", "conditions": "1 µM", "remaining binding": "61%"}
{"SMILES": "O=C(c1ccc(Nc2ncc(Cl)c(-c3ccc(Cl)s3)n2)cc1)N1CCC(N2CCCC2)CC1", "assay": "binding, competition with immobilised ligand", "conditions": "1 µM", "remaining binding": "97%"}
{"SMILES": "c1cnn2ncc(-c3ccnc(N4CCC45COC5)n3)c2c1", "assay": "binding", "conditions": "1 µM", "remaining binding": "14%"}
{"SMILES": "CNCc1ccccc1-c1csc([C@H](C)Nc2nc(C)nc3cc(OC)c(OC)cc23)c1", "assay": "cell-free assay, competition with immobilised ligand", "conditions": "1 µM", "remaining binding": "74%"}
{"SMILES": "F[C@@H]1CCN(c2nccc(-c3cnn4ncccc34)n2)C1", "assay": "binding", "conditions": "1 µM", "remaining binding": "90%"}
{"SMILES": "CS(=O)(=O)N1CCCC(NC(=O)[C@H](CCC2CCCCC2)NC(=O)c2ccc(CNc3ncnc4c3nnn4-c3ccccc3)cc2)C1 (stereo partly shown)", "assay": "cell-free assay, competition with immobilised ligand", "conditions": "0.1 µM", "remaining binding": "99%"}
{"SMILES": "N[C@H]1CCN(c2nccc(-c3cnn4ncccc34)n2)C1", "assay": "binding", "conditions": "1 µM", "remaining binding": "41%"}
{"SMILES": "COc1ccc2c(c1)O[C@H](c1ccc(OC)c(OC)c1)C[C@@H]2NC(=O)C1(c2ccc3c(c2)OC(F)(F)O3)CC1", "assay": "cell-free assay, competition with immobilised ligand", "conditions": "1 µM", "remaining binding": "82%"}
{"SMILES": "CN(C)c1nccc(-c2cnn3ncccc23)n1", "assay": "binding", "conditions": "1 µM", "remaining binding": "60%"}
{"SMILES": "COc1ncc2cc3ccccc3nc2c1C#N", "assay": "cell-free assay, competition with immobilised ligand", "conditions": "5 µM", "remaining binding": "97%"}
